CHT block: inhibits the human high affinity choline transporter; CHT-expressing cells, membrane potential dye, choline response; hits give low values; B-score at 10 µM; 310,000 tested, 0.86% active; AID 488975;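 active means B-score over 3 SD under the library average, and starting fluorescence ratio not unusually high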;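 further: choline stimulus applied at its EC90 after an EC20 pre-addition; B-score computed on integrated fluorescence ratio after choline addition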
CHT allo act: allosteric activators of human choline transporter CHT. 310,000 tested, 0.49% active. CHT-expressing cells, membrane potential dye, choline EC20; hits give high values; LV-AA mutant CHT in HEK293 cells. B-score at 10 µM;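 active means initial fluorescence not abnormally high and integrated response B-score, plate-corrected, over 3 SD above library mean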
Rad51 HR inh: blocks human Rad51 in homologous recombination | inhibition, % at 10 µM | 200,000 tested, 0.085% active | AID 1385 | hRad51 DNA strand exchange, fluorescence dequenching | Q06609;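 active means inhibition above 40% at the single screening dose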
Target sequence (Q06609 whole entry, looked up): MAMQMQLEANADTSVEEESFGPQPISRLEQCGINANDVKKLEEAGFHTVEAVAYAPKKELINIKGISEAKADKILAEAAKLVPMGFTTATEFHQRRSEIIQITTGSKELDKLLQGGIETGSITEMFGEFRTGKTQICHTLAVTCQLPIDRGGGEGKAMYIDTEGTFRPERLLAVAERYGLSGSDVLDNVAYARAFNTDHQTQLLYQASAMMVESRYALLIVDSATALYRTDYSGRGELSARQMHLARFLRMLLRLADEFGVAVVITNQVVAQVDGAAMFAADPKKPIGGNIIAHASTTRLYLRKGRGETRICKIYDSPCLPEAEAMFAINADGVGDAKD
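Material: hRad51 filaments on single-stranded DNA; Reagent: Donor/quencher-labelled 47-bp dsDNA substrate; Compound: 10 µM final, single point; Schedule: 37 °C 15-min filament assembly, 30-min compound preincubation, 15-min exchange; Technique: FRET fluorescence, excitation 485 nm, emission 520 nm; Benchmarks: control wells and blank wells on each plate.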
KCC2 mod: KCC2 (human) Cl- transport modulation. Q9H2X9. 190,000 tested, 2.2% active. B-score of Tl+ flux slope (higher = more flux/activation; lower = inhibition) at 10 µM. KCC2 cells, thallium flux FluoZin-2 fluorescence;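 active means thallium flux slope and its plate-corrected score both differing from the plate sample mean at a set confidence after two filtering rounds, in either direction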;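 further: slope of fluorescence scaled to starting intensity during 10 to 20 s after thallium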
KCC2 secondary: confirmation of human KCC2 transport modulators. 3,700 tested, 15% active. shares compounds with KCC2 mod. normalised thallium flux (F/F0 slope) at 10 µM. HEK293-KCC2, thallium flux, FluoZin2 fluorescence; hits give high values;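 active means thallium flux slope above the same plate's solvent-only control mean plus 3 SD; inconclusive means the two replicate wells disagree; inactive means no significant difference from solvent-only control wells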
KCC2 bumet counter: bumetanide-insensitive thallium flux in KCC2 cells with ouabain, counter-screen; shares compounds with KCC2 mod; HEK293-KCC2 + bumetanide/ouabain, thallium flux FluoZin2; hits give high values; normalized thallium flux at 10 µM; 3,700 tested, 49% active; AID 1714;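 active means thallium entry rate above the same plate's blocked-transporter control wells by more than 3 SD; inconclusive means the two repeat wells disagree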;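 further: raw slope of fluorescence over initial fluorescence between 10 and 20 s after thallium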
KCC2 sec2: confirmation of human KCC2 transport modulators; shares compounds with KCC2 mod; HEK293-KCC2, thallium flux FluoZin2 fluorescence; actives lie on both sides; F/F0 rise rate, 10–20 s post-thallium; normalized thallium flux at 10 µM; 3,700 tested, 23% active; AID 1715;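 active means thallium flux slope more than 3 SD above or below the plate's solvent-only control mean, mostly below; inconclusive means the two repeat wells disagreed; inactive means no significant shift from solvent-only controls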
HEK293 Tl flux: parental HEK flux effect, counter-screen. thallium flux rate (normalised fluorescence) at 10 µM. HEK293 parental cells, thallium flux FluoZin2, ouabain; baseline-ratio fluorescence slope, 10–20 s after thallium. shares compounds with KCC2 mod. 3,700 tested, 46% active;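 active means thallium flux rate significantly above the same plate's solvent-only control wells, beyond their mean plus 3 SD; inconclusive means the two replicate wells gave conflicting results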
KCC2 retest ouab: KCC2 (human) modulation, ouabain retest | shares compounds with KCC2 mod | HEK293-KCC2, thallium flux FluoZin2 fluorescence; bidirectional: low = inhibitor, high = activator | raw Tl+ flux slope (below DMSO = inhibition, above = activation) at 10 µM | 3,700 tested, 48% active;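 active means thallium flux slope beyond 3 SD from same-plate DMSO control mean in most replicates, usually higher, sometimes lower; inconclusive means repeat tests gave conflicting results; inactive means no significant difference from controls in most replicates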;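 further: slope of initial-normalized fluorescence between seconds 10 and 20 after thallium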
HEK293 Tl flux2: parental HEK flux effect, counter-screen 2 | HEK293 parental, thallium flux FluoZin-2 fluorescence slope | 3,700 tested, 33% active | thallium flux slope at 10 µM | shares compounds with KCC2 mod | AID 1718;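 active means thallium flux slope above the same plate's solvent-control mean plus 3 SD in both duplicate wells; inconclusive means duplicate wells that disagreed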;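 further: run without ouabain in cells lacking the KCC2 cotransporter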
Large screens that a line does not name were inactive (follow-up assays come after a bar, where shown). Only some compounds are listed: those with a hit (about 2.6% of all), similar ones and a draw of the others.

C=C(C)CN1CC[C@]23c4c5ccc(O)c4O[C@H]2c2[nH]c4ccccc4c2C[C@@]3(O)C1C5	CHT block -5.31
Nc1ccccc1C(=O)OCCOc1ccccc1	none
O=c1oc2ccccc2c(O)c1[C@H]1c2ccc(O)cc2Oc2c1c(=O)oc1ccccc21	none
CN[C@H]1C[C@H]2O[C@@](C)([C@H]1OC)n1c3ccccc3c3c4c(c5c6ccccc6n2c5c31)C(=O)NC4	CHT block -5.28
COc1cc2c(cc1OC)-c1c(OC)c(OC)cc3c1[C@H](C2)[N+](C)(C)CC3	KCC2 mod 3.08 | KCC2 secondary inactive | KCC2 bumet counter inconclusive | KCC2 sec2 inactive | HEK293 Tl flux inactive | KCC2 retest ouab inactive | HEK293 Tl flux2 inactive
CN1CCCN(C(=O)COc2ccc(F)cc2F)CC1	none (no result: Rad51 HR inh, KCC2 mod)
O=C(C1CCC(=O)N1C1CCCCC1)N1CCC2(CC1)OCCO2 (stereo unspecified)	none (no result: Rad51 HR inh)
COc1ccc(N=Nc2c(O)[nH]c(=S)[nH]c2=O)cc1	none
COc1cccc(-c2nc(CS(=O)CC(=O)N3CCC4(CC3)OCCO4)c(C)o2)c1 (stereo unspecified)	KCC2 mod -5.47 (no result: Rad51 HR inh) | KCC2 secondary inactive | KCC2 bumet counter inactive | KCC2 sec2 inconclusive | HEK293 Tl flux inactive | KCC2 retest ouab inactive | HEK293 Tl flux2 inactive
C=CCn1c(O)c(C=NC2CCN(Cc3ccccc3)CC2)c(=O)[nH]c1=O	none
O=C(CCC(=O)N1CC2C[C@@H](C1)Cn1c2cccc1=O)NCCc1ccccc1	none (no result: Rad51 HR inh, KCC2 mod)
Cc1cc(NCCN)nc2ccccc12	CHT allo act 11.5 (no result: Rad51 HR inh)
CCCCNC(=O)Nc1ccc(C(O)(C(=O)OCC)C(F)(F)F)cc1 (stereo unspecified)	KCC2 mod -4.73 | KCC2 secondary inactive | KCC2 bumet counter inactive | KCC2 sec2 inactive | HEK293 Tl flux inconclusive | KCC2 retest ouab inactive | HEK293 Tl flux2 inactive
CCCCCCn1c(O)c(C=NC2CCN(Cc3ccccc3)CC2)c(=O)[nH]c1=O	none (no result: KCC2 mod) | KCC2 secondary inactive | KCC2 bumet counter inactive | KCC2 sec2 inconclusive | HEK293 Tl flux inactive | KCC2 retest ouab inactive | HEK293 Tl flux2 inactive
CSc1nc(N)c(N=Nc2ccc([As](=O)(O)O)cc2)c(=O)[nH]1	none
Nc1ccccc1C(=O)OCC(=O)N1CCc2ccccc21	none (no result: CHT block, CHT allo act, Rad51 HR inh, KCC2 mod) | KCC2 secondary inactive | KCC2 bumet counter inconclusive | KCC2 sec2 inactive | HEK293 Tl flux inconclusive | KCC2 retest ouab 0.0134 | HEK293 Tl flux2 inactive
CN1C(=O)COc2c(C(=O)NC3CN4CCC3CC4)cc(Cl)cc21 (stereo unspecified)	CHT allo act 8.95
Cc1nn(Cc2ccccc2)c(C)c1C(=O)NCc1ccccc1F	Rad51 HR inh 44.2
CC/C(=N\N1CCCCCC1)c1c(O)n(-c2ccccc2C)c(=O)[nH]c1=O	none
CC1(C)CC(=O)C(C=NCCN2CCN(C(=O)Cc3ccc(Cl)cc3)CC2)=C(O)C1	none
CN1/C(=C\C=C2C(=O)NC(=S)NC2=O)C(C)(C)c2ccccc21	KCC2 mod -4.63 (no result: CHT block, CHT allo act)
C=C1CC[C@@]2(O)[C@H]3Cc4ccc(O)c5c4[C@@]2(CCN3CC2CC2)[C@H]1O5	none
O=c1[nH]c(=S)[nH]c(O)c1N=Nc1ccc(OC(F)F)cc1	KCC2 mod 42.1 | KCC2 secondary inconclusive | KCC2 bumet counter 0.0732 | KCC2 sec2 inactive | HEK293 Tl flux 0.0106 | KCC2 retest ouab 0.0692 | HEK293 Tl flux2 inactive
CN1CC[C@@H](c2ccc(F)cc2)[C@H](COc2ccc3c(c2)OCO3)C1	none (no result: CHT block, CHT allo act, KCC2 mod)

Screens from PubChem BioAssay.
